# Measured values collected from several papers.
# Compare with care: the assays were run in different laboratories.
# Target: Serine/threonine-protein kinase Nek4 (NEK4, Homo sapiens, UniProt P51957)
SMILES,assay,conditions,remaining binding [%]
O=C(Nc1c[nH]nc1C(=O)NC1CCNCC1)c1cc(F)cc(F)c1,"binding, competition with immobilised ligand",1 µM,91
O=C(NCCCN1CCOCC1)c1ccc(Nc2nccc(-c3cc4ccccc4s3)n2)cc1,"binding, competition with immobilised ligand",1 µM,100
F[C@@H]1CCN(c2nccc(-c3cnn4ncccc34)n2)C1,binding,1 µM,100
O=C(c1ccc(Nc2ncc(Cl)c(-c3cc4ccccc4s3)n2)cc1)N1CCC(N2CCCC2)CC1,"binding, competition with immobilised ligand",1 µM,48
Cc1c[nH]c2nccc(Oc3c(F)cc(Nc4cc(Cl)nc(N)n4)cc3F)c12,"cell-free assay, competition with immobilised ligand",0.1 µM,90
C=CC(=O)N1CCC(C(=O)NCC(=O)N2CCN(c3nc(-c4cnc(N)nc4C(F)F)nc(N4CCOCC4)n3)CC2)CC1,"binding, competition with immobilised ligand",1 µM,81
c1cnn2ncc(-c3ccnc(N4CCC45COC5)n3)c2c1,binding,1 µM,68
COc1cnc(Nc2cccc(S(N)(=O)=O)c2)nc1N1CCN(c2ccccc2)C(=O)C1,"binding, competition with immobilised ligand",1 µM,79
O=C(c1ccc(Nc2nccc(-c3cc4ccccc4s3)n2)cc1)N1CCC(N2CCCC2)CC1,"binding, competition with immobilised ligand",1 µM,100
CN(C)c1nccc(-c2cnn3ncccc23)n1,binding,1 µM,98
O=C(Nc1cccnn1)N1CC(C/C=C/c2cncc(Oc3ccc(C(F)(F)F)cn3)n2)C1,"cell-free assay, competition with immobilised ligand",1 µM,95
C[C@H]1CCN(c2nccc(-c3cnn4ncccc34)n2)C1,binding,1 µM,81
COc1ncc2cc3ccccc3nc2c1C#N,"cell-free assay, competition with immobilised ligand",5 µM,93
CCCCN(CCCC)C(=O)CN1C[C@@H](c2cc(OC)c3c(c2)OCO3)[C@H](C(=O)O)[C@H]1CC(C)(C)CCC,"cell-free assay, competition with immobilised ligand",1 µM,93.9
CCN1CCN(Cc2ccc(C(=O)Nc3ccc(C)c(Oc4ccc5c(c4)CC(=O)N5)c3)cc2C(F)(F)F)CC1,"binding, competition with immobilised ligand",1 µM,100
CO[C@@H](C)c1c(Nc2ccc([C@H](N(C)C(=O)C3CCS(=O)(=O)CC3)C(F)(F)F)cc2)cnc2cc(Cl)nn12,"cell-free assay, competition with immobilised ligand",1 µM,90
CC1CCCN1c1nccc(-c2cnn3ncccc23)n1 (stereo not drawn),binding,1 µM,100
C[C@H](c1cccc(C#N)c1)n1cc(Cl)cc(C(N)=O)c1=N,"cell-free assay, competition with immobilised ligand",1 µM,100
N[C@H]1CCN(c2nccc(-c3cnn4ncccc34)n2)C1,binding,1 µM,100
Cn1nc(C(=O)NCc2ccc(C(=O)O)cc2)cc1-c1ccc2[nH]ccc2c1,"cell-free assay, competition with immobilised ligand",0.1 µM,84
COc1cnc(Nc2cccc(S(N)(=O)=O)c2)nc1N1CCN(c2ccccc2)CC1,"binding, competition with immobilised ligand",1 µM,95
